In ChEMBL document CHEMBL4842366, “Design, synthesis and structure-activity relationship studies of 4-indole-2-arylaminopyrimidine derivatives as anti-inflammatory agents for acute lung injury” (Eur J Med Chem, 2021):
Calls of active or inactive are those of the source. No cut-off for these calls is given here.

Columns and labels:
HBE [1] = experiment: Antiinflammatory activity in human HBE cells assessed as inhibition of LPS-induced IL-6 production at 5 uM pretreated with compound for 30 mins followed by LPS stimulation and measured after 24 hrs by ELISA; type: functional, cell-based; settings: time 1470.0 min
Outline: (§1)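 HBE cells were grown in RPMI-1640 with 10% FBS at 37 °C and 5% CO2. Cells were pretreated for 30 min with compound or indomethacin at 5 μM, then stimulated with LPS (100 μg/mL) for 24 h. IL-6 or IL-8 in the medium was measured by ELISA and normalized to total cell protein determined by BCA assay.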

[2] = Cytotoxicity against human HBE cells assessed as reduction in cell survival at 10 uM by MTT assay; type: cell-based
Outline: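 HBE cells were seeded at 1 × 10^4 per well in RPMI-1640 with 10% FBS and exposed to compound at 10 μM. Viability was then read by MTT: MTT solution (5 mg/mL) for 4 h at 37 °C in the dark, formazan dissolved in DMSO, and absorbance read at 490 nm.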

HBE [3] = experiment: Antiinflammatory activity in human HBE cells assessed as inhibition of LPS-induced IL-8 production at 5 uM pretreated with compound for 30 mins followed by LPS stimulation and measured after 24 hrs by ELISA; type: functional, cell-based; settings: time 1470.0 min; outline: as §1
[4] = Cytotoxicity against human HBE cells assessed as cell survival rate at 10 uM by MTT assay relative to control; type: cell-based; settings: read-out: Survival
Outline: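 HBE cells in RPMI-1640 with 10% FBS at 37 °C, 5% CO2, seeded at 1 × 10^4 cells per well. Compounds tested at 10 μM. After treatment, MTT (5 mg/mL) for 4 h at 37 °C in the dark, formazan dissolved in DMSO, absorbance read at 490 nm. Data as mean ± SEM.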

[5] = Antiinflammatory activity in human HBE cells assessed as inhibition of LPS-induced IL-6 production at 5 uM pretreated with compound for 30 mins followed by LPS stimulation and measured after 24 hrs by ELISA relative to control; type: functional; settings: 24.5 h, time 1470 min; outline: as §1
[6] = molecular target: T1, Epidermal growth factor receptor (Homo sapiens, UniProt P00533); experiment: Inhibition of EGFR phosphorylation in human HBE cells incubated for 24 hrs by western blot analysis; type: cell-based
T1 sequence (P00533 whole entry): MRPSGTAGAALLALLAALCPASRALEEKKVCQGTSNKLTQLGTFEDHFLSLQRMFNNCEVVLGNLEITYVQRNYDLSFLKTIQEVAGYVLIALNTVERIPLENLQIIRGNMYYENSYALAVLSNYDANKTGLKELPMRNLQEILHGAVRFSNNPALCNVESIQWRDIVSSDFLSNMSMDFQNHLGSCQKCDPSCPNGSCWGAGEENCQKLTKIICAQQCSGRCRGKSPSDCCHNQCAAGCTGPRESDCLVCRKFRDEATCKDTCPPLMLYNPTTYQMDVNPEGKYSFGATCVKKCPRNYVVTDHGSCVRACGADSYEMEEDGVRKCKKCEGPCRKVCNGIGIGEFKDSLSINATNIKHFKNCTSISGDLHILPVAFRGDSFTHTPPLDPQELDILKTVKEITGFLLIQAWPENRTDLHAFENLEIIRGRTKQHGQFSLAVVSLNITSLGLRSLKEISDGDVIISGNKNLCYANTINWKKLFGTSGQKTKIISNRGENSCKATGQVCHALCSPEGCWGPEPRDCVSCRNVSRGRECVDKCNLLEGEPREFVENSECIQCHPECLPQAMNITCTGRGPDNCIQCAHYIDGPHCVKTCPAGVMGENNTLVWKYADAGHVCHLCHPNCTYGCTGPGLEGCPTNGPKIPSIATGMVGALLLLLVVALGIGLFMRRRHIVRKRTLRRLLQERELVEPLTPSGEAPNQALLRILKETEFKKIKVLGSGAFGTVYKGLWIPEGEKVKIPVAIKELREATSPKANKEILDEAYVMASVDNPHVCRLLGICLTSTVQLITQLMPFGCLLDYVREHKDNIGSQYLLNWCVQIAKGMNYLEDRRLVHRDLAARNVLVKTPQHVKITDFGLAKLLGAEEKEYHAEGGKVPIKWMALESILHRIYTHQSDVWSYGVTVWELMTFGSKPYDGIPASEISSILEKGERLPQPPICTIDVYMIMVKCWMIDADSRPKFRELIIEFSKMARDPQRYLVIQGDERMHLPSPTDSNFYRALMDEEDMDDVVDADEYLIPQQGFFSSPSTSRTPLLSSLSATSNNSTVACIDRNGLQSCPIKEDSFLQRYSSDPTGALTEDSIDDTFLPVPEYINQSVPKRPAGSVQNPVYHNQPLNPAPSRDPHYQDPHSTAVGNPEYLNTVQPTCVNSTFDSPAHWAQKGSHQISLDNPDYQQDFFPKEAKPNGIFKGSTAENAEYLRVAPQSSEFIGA
Outline: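 HBE cells were treated with drug for 24 h, washed with cold PBS and lysed on ice for 30 min in buffer with protease and phosphatase inhibitors, then centrifuged at 12000 r/min, 4 °C, for 30 min. Protein was quantified by BCA and separated by SDS-PAGE. Blots were probed overnight at 4 °C with p-EGFR/EGFR antibodies, then secondary antibody (1:2000, 2 h), and detected by chemiluminescence.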

[7] = Antiinflammatory activity in human HBE cells assessed as inhibition of LPS-induced IL-8 production at 5 uM pretreated with compound for 30 mins followed by LPS stimulation and measured after 24 hrs by ELISA relative to control; type: functional; settings: 24.5 h, time 1470 min; outline: as §1
Mus musculus [8] = experiment: Antiinflammatory activity against LPS-induced acute lung injury C57BL/6 mouse model assessed as reduction in IL-1beta mRNA expression in lungs at 20 mg/kg, ip administered for 3 days and on day 4 treated 1 hr before LPS stimulation and measured after 18 hrs by SYBR green dye based RT-qPCR analysis; type: functional, organism-based; settings: time 4.0 day
Outline: (§2)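 Same LPS lung-injury protocol: n = 6 male C57BL/6 mice per group, 3 days of i.p. saline or compound, then intratracheal LPS (5 mg/kg) 1 h after the day-4 dose, and sacrifice at 18 h. Lung RNA was extracted with TRIZOL for real-time quantitative PCR, with mouse GAPDH primers alongside the target primers. Data are mean ± SEM; Student's t-test.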

Mus musculus [9] = experiment: Antiinflammatory activity against LPS-induced acute lung injury C57BL/6 mouse model assessed as reduction in lung edema by measuring reduction in lung wet/dry ratio at 10 to 20 mg/kg, ip administered for 3 days and on day 4 treated 1 hr before LPS stimulation and measured after 18 hrs; type: functional, organism-based; settings: dose 10-20 mg/kg, time 4.0 day
Outline: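 Mice (male C57BL/6, n = 6/group) received i.p. saline or compound for 3 days, then intratracheal LPS 5 mg/kg 1 h after the day-4 dose, and were killed 18 h later. Lungs were weighed wet, dried at 60 °C for 48 h to constant weight, and the wet/dry ratio was calculated. Data are mean ± SEM; t-test.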

Mus musculus [10] = experiment: (§3) Antiinflammatory activity against LPS-induced acute lung injury C57BL/6 mouse model assessed as reduction in edema of lung tissue at 20 mg/kg, ip administered for 3 days and on day 4 treated 1 hr before LPS stimulation and measured after 18 hrs by H and E staining based microscopic analysis; type: functional, organism-based; settings: time 4.0 day
Outline: (§4)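 Male C57BL/6 mice (20–25 g, SPF) in groups of n = 6 were given 0.9% saline or compound i.p. for 3 days. On day 4, LPS (5 mg/kg) was instilled intratracheally 1 h after dosing, and mice were killed 18 h later. Lungs were fixed in 4% paraformaldehyde, paraffin-embedded, cut at 5 μm, H&E-stained and photographed for pathology.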

Mus musculus [11] = experiment: Antiinflammatory activity against LPS-induced acute lung injury C57BL/6 mouse model assessed as reduction in protein content in BALF at 10 to 20 mg/kg, ip administered for 3 days and on day 4 treated 1 hr before LPS stimulation and measured after 18 hrs by BCA assay; type: functional, organism-based; settings: dose 10-20 mg/kg, time 4.0 day
Outline: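 In male C57BL/6 mice (n = 6/group; i.p. dosing for 3 days; intratracheal LPS 5 mg/kg 1 h after the day-4 dose; killed at 18 h), lungs were lavaged three times with 1 mL cold PBS. BALF was spun at 800 g, 4 °C, for 10 min, and supernatant protein was measured by BCA assay.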

Mus musculus [12] = experiment: Antiinflammatory activity against LPS-induced acute lung injury C57BL/6 mouse model assessed as reduction in IL-6 mRNA expression in lungs at 20 mg/kg, ip administered for 3 days and on day 4 treated 1 hr before LPS stimulation and measured after 18 hrs by SYBR green dye based RT-qPCR analysis; type: functional, organism-based; settings: time 4.0 day; outline: as §2
Mus musculus [13] = experiment: In vivo inhibition of MAPK phosphorylation in LPS-induced acute lung injury C57BL/6 mouse model assessed as inhibition of ERK phosphorylation in lungs at 20 mg/kg, ip administered for 3 days and on day 4 treated 1 hr before LPS stimulation and measured after 18 hrs by western blot analysis; type: functional, organism-based; settings: time 4.0 day
Mus musculus [14] = experiment: Antiinflammatory activity against LPS-induced acute lung injury C57BL/6 mouse model assessed as improved alveolar structure in lungs at 20 mg/kg, ip administered for 3 days and on day 4 treated 1 hr before LPS stimulation and measured after 18 hrs by H and E staining based microscopic analysis; type: functional, organism-based; settings: time 4.0 day; outline: as §4
Mus musculus [15] = experiment: Antiinflammatory activity against LPS-induced acute lung injury C57BL/6 mouse model assessed as reduction in total cell count in BALF at 10 to 20 mg/kg, ip administered for 3 days and on day 4 treated 1 hr before LPS stimulation and measured after 18 hrs; type: functional, organism-based; settings: dose 10-20 mg/kg, time 4.0 day
Outline: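 BALF was collected 18 h after intratracheal LPS (5 mg/kg) in male C57BL/6 mice (n = 6/group) given i.p. saline or compound for 3 days, with LPS 1 h after the day-4 dose. Lavage was done with 3 × 1 mL cold PBS and centrifuged at 800 g, 4 °C, for 10 min. The pellet was washed and resuspended in 10 mL PBS, and total cells were counted.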

Mus musculus [16] = experiment: as §3, with “inflammatory cell infiltration in lungs” for “edema of lung tissue”; type: functional, organism-based; settings: time 4.0 day; outline: as §4
Mus musculus [17] = experiment: Antiinflammatory activity against LPS-induced acute lung injury C57BL/6 mouse model assessed as reduction in iNOS mRNA expression in lungs at 10 to 20 mg/kg, ip administered for 3 days and on day 4 treated 1 hr before LPS stimulation and measured after 18 hrs by SYBR green dye based RT-qPCR analysis; type: functional, organism-based; settings: dose 10-20 mg/kg, time 4.0 day; outline: as §2
Mus musculus [18] = experiment: Antiinflammatory activity against LPS-induced acute lung injury C57BL/6 mouse model assessed as reduction in TNF-alpha mRNA expression in lungs at 20 mg/kg, ip administered for 3 days and on day 4 treated 1 hr before LPS stimulation and measured after 18 hrs by SYBR green dye based RT-qPCR analysis; type: functional, organism-based; settings: time 4.0 day; outline: as §2
Mus musculus [19] = experiment: In vivo inhibition of MAPK phosphorylation in LPS-induced acute lung injury C57BL/6 mouse model assessed as inhibition of p38 phosphorylation in lungs at 20 mg/kg, ip administered for 3 days and on day 4 treated 1 hr before LPS stimulation and measured after 18 hrs by western blot analysis; type: functional, organism-based; settings: time 4.0 day
[20] = molecular target: T1, Epidermal growth factor receptor; experiment: Inhibition of human EGFR using poly(Glu:Tyr)(4:1) as substrate in presence of [gamma33P]ATP by radiometric HotSpot assay
Peritoneal macrophage = experiment: Inhibition of LPS-induced NO production in mouse peritoneal macrophages measured after 24 hrs by Griess assay; type: functional, cell-based

SMILES | Activity (HBE [1]) | Activity [2] | Activity (HBE [3]) | inhibition at 5 µM [7] | further results
COc1cc(N2CCOCC2)c(N)cc1Nc1nccc(-c2cn(C)c3ccccc23)n1.Cl | Active | Non-Toxic | Active |  | 
COc1cc(N(C)CCN(C)C)c([N+](=O)[O-])cc1Nc1nccc(-c2cn(C)c3ccccc23)n1 | Active |  | Active |  | viability at 10 µM [4]: < 70%
COc1cc(N2CCCC2)c(N)cc1Nc1nccc(-c2cn(C)c3ccccc23)n1.Cl |  | Non-Toxic |  | 65% | inhibition at 5 µM [5]: 62%; inhibition [6]: Active
COc1cc(F)c(N)cc1Nc1nccc(-c2cn(C)c3ccccc23)n1 |  | Non-Toxic |  | 49% | inhibition at 5 µM [5]: 63%; inhibition [6]: Active
COc1cc(N(C)CCN(C)C)c(NC(=O)CCCN=[N+]=[N-])cc1Nc1nccc(-c2cn(C)c3ccccc23)n1 | Active | Non-Toxic |  | 88% | 
COc1cc(N2CCCCCC2)c(N)cc1Nc1nccc(-c2cn(C)c3ccccc23)n1.Cl | Active | Non-Toxic | Active |  | 
COc1cc(N2CCN(C)CC2)c(N)cc1Nc1nccc(-c2cn(C)c3ccccc23)n1 |  |  |  | 65% | viability at 10 µM [4]: < 70%; inhibition at 5 µM [5]: 62%
COc1cc(N2CCCCC2)c(N)cc1Nc1nccc(-c2cn(C)c3ccccc23)n1.Cl | Active | Non-Toxic | Active |  | 
COc1cc(N(C)CCN(C)C)c(N)cc1Nc1nccc(-c2cn(C)c3ccccc23)n1.Cl |  | Non-Toxic |  | 72% | Activity (Mus musculus [8]): Active; Activity (Mus musculus [9]): Active; Activity (Mus musculus [10]): Active; Activity (Mus musculus [11]): Active; inhibition at 5 µM [5]: 62%; inhibition [6]: Active; Activity (Mus musculus [12]): Active; inhibition (Mus musculus [13]): Active; Activity (Mus musculus [14]): Active; Activity (Mus musculus [15]): Active; Activity (Mus musculus [16]): Active; Activity (Mus musculus [17]): Active; Activity (Mus musculus [18]): Active; inhibition (Mus musculus [19]): Active
O=C(Nc1cncnc1Oc1cccc(C(F)(F)F)c1)c1ccc(F)cc1 |  |  |  |  | IC50 [20]: 2.98 µM; IC50 (Peritoneal macrophage): 20.8 µM
COc1cc(N(C)CCN(C)C)c(NC(=O)CN=[N+]=[N-])cc1Nc1nccc(-c2cn(C)c3ccccc23)n1 | Active | Non-Toxic | Active |  | 
CCCCN(CCCC)c1cc(OC)c(Nc2nccc(-c3cn(C)c4ccccc34)n2)cc1N.Cl | Active | Non-Toxic | Active |  | 
COc1ccc2c(c1)c(CC(=O)O)c(C)n2C(=O)c1ccc(Cl)cc1 [INDOMETHACIN] | Active | Non-Toxic | Active |  | 
CCN(CC)c1cc(OC)c(Nc2nccc(-c3cn(C)c4ccccc34)n2)cc1N.Cl | Active | Non-Toxic | Active |  | 
